A selection: hits, their analogues and other compounds. The true share with any hit is near 3%.
CaV13 FRET inh: Disruptors of the CACNA1D IQ motif to Ca2+-dependent inactivation inhibitor domain association, primary screening, Förster resonance energy transfer in intact living …; HEK cells, CFP/YFP FRET ICDI-IQ, plate reader, 10 min; percent FRET-ratio fall versus neutral wells; inhibition, % at 12.3 µM; actives 0.098% (n = 340,000); AID 743397;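 active means mean replicate inhibition of at least 30% and at least 1% of replicates passing that level; inconclusive means only one of the two criteria is met; inactive means neither criterion is met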;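 further: 0% = median of the neutral control wells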
PfHsp90 yeast 2: growth inhibition of yeast expressing Plasmodium Hsp90; S. cerevisiae expressing PfHsp90, BacTiter-Glo ATP, 48 h; yeast lacking PDR1 and PDR3 efflux regulators; inhibition, % at 9.4 µM; actives 0.32% (n = 310,000); AID 504621;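 active means every replicate shows inhibition above about 80%, whatever the replicate mean, limit read from the data; inconclusive means mean inhibition reaches the set limit but some replicate falls short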;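 further: 0% = DMSO neutral controls and 100% = 20 µM radicicol positive controls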
T cruzi inh: T. cruzi replication inhibition; T. cruzi beta-gal in NIH3T3, luminescence, 90 h; inhibition, % (test concentration not listed); actives 1.4% (n = 300,000); AID 1885;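 active means mean inhibition across valid replicates above about 55%, limit read from the data; inconclusive means mean below that limit but half or more replicates reach it; inactive means mean below it, under half of replicates reach it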;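 further: signal also drops with host cell toxicity which is not excluded here; 0% = plate median of DMSO wells and 100% = zero luminescence signal; higher percent means less beta-gal luminescence so fewer parasites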
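Material: NIH/3T3 host cells with β-galactosidase reporter T. cruzi; Input: 5,000 host fibroblasts per well; Medium: DMEM, 2% fetal bovine serum; Compound: 50 nL DMSO compound solution per well; Schedule: 3 h host attachment, then at least 90 h co-culture; Detection: luminescent β-galactosidase signal after 60 min lysis.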
HSF-1 act: increases HSF-1 driven luciferase reporter signal. NIH3T3-HGL HSF-1 luciferase reporter, MG132, 8 h; 100% = twice DMSO control signal. activation, % at 9 µM. actives 1.7% (n = 300,000). AID 504408;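 active means mean replicate activation of at least 50% with a set share of replicates each reaching 50%; inconclusive means only one of those two conditions met; inactive means mean below 50% and too few replicates reaching it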;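 further: 0% = median of the neutral control wells and 100% = twice that signal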
Glyco luc inh: N-linked glycosylation inhibition | D54 ERlucT glycosylation luciferase reporter, 24 h; percent of 100 nM tunicamycin response | reporter increase, % at 12.5 µM | actives 0.23% (n = 360,000) | AID 588692;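 active means mean luciferase reporter signal, scaled so untreated is 0 and the glycosylation-blocking control 100, at or above a set limit in every replicate; inconclusive means mean reaches the limit but not every replicate does; inactive means mean below the limit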;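 further: luciferase carries N-glycosylation sites so blocking glycosylation raises the light; 0% = median of neutral control wells and 100% = median of 100 nM tunicamycin wells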
PvdQ acylase: P. aeruginosa PvdQ acylase inhibition; purified PvdQ acylase, fluorescence plate reader; inhibition, % at 10 µM; actives 0.063% (n = 340,000); AID 488965; in the data active means inhibition above about 30%, passing the limit was not always enough; inconclusive means no clear call, values can overlap the other calls;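 further: 0% = vehicle neutral wells and 100% = reference inhibitor wells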
* = called active by the depositor; ? = inconclusive; . = not tested or not shown; ! = not confirmed by another sample.

SMILES | CaV13 FRET inh | PfHsp90 yeast 2 | T cruzi inh | HSF-1 act | Glyco luc inh | PvdQ acylase
C=CCN1C(=S)CC(c2ccccc2)=Nc2ccccc21 | 63.5* | -3.6 | 8.6 | -8.6 | 0.3 | -8.2
Fc1ccc2cc(C3=CCCCC3)ncc2c1 | -5.3 | . | . | . | . | .
CCC(C)(C)c1ccc(OCCCC[n+]2cccc(C)c2)c(C(C)(C)CC)c1 | -3.9 | -33.8 | 59.6* | -17.6 | 12.7 | 8.7
C=CCn1c(SCc2csc(-c3ccc(Cl)cc3)n2)nnc1-c1ccccc1OC | -12.8 | 17.0 | 32.4 | 57.6* | -4.4 | -12.9
COc1ccc(NC(=O)N(C)C[C@@H]2OCc3cnnn3CCCC(=O)N([C@H](C)CO)C[C@H]2C)c(OC)c1 | -5.3 | . | . | . | . | .
O=C(Oc1c(Cl)cc(Cl)c2cccnc12)c1cccc([N+](=O)[O-])c1 | . | 107.0* | 26.7 | -28.8 | 9.4 | -0.4
CC1=CC(=O)c2ccccc2C1=O | -5.2 | 5.1 | -0.9 | 2.6 | 3.1 | -1.4
O=S1(=O)N[C@H](Cc2ccccc2)COc2cccc(N3CCSCC3)c21 | -4.0 | . | . | . | . | .
CC1=C(C(=O)N(C(C)C)C(C)C)CC(CC(=O)NCCN2CCOCC2)C(=O)N1CCC1=CCCCC1 (stereo not given) | -3.4 | . | . | . | 2.1 | .
O=C(Nc1cc(Cl)ccc1-n1cncn1)c1cc(S(=O)(=O)N2CCOCC2)ccc1F | . | 24.8 | 9.4 | -12.0 | 1.0 | -26.8
CCOc1ccc(Nc2ncnc3ccc([N+](=O)[O-])cc23)cc1 | -4.2 | 0.0 | 58.6* | -43.2 | -11.0 | 86.4*
O=[N+]([O-])c1ccc(N/N=C/c2c[nH]c3ccccc23)cc1 | -11.9 | 61.0 | 4.8 | 155.4* | 5.6 | -2.5
Cc1ccc(S(=O)(=O)N2[C@@H](Cc3ccccc3)CO[C@H]2CC(=O)c2cccc3ccccc23)cc1 | -11.0 | . | . | . | . | .
COc1ccc(S(=O)(=O)N2CCCCC2)cc1NC(=O)c1ccc([N+](=O)[O-])o1 | 8.4 | . | 54.5* | 5.8 | 7.7 | -10.8
CCOC(=O)c1cnc(-n2nc(C)cc2C)nc1Nc1ccc(N(C)C)cc1 | . | -19.8 | 62.5* | 6.1 | -0.3 | 7.8
c1ccc(COc2cccc(CNCc3ccccn3)c2)cc1 | -4.2 | -38.1 | -3.0 | . | 0.2 | -10.1
Cc1nnc(N/N=C/c2c(Cl)cccc2Cl)n1N | -5.7 | 11.9 | -13.4 | 17.1 | 2.4 | 2.0
Cc1ccc(CN=c2c([N+](=O)[O-])nn(-c3cccc(C)c3)n2O)cc1 | -2.2 | -9.5 | 30.8 | 20.7 | 1.5 | -1.5
CCN1CCN(CCCOc2ccc(-c3ccccc3)cc2)CC1 | . | . | 71.6* | -0.4 | . | .
Cc1ccc(NC(=O)c2ccc(C)cc2)cc1 | -10.4 | -29.9 | -15.6 | 50.0 | -13.7 | -8.6
Cc1ccc(S(=O)(=O)NC(=O)Nc2ccc(C)cn2)cc1 | -2.6 | 16.3 | -16.4 | 68.6* | -0.7 | -7.5
O=C(NCCCCc1ccccc1)c1cccc(NC(=O)C2CCCC2)c1 | -6.2 | -2.7 | . | . | -3.1 | -16.6
Clc1ccc2scc(CN3CCCC3)c2c1 | -5.1 | -13.8 | 19.9 | -3.1 | -1.6 | 81.3*
CCCN1CCN(CCCNC(=O)c2ccc3c(Cl)c4c(nc3c2)CCCC4)CC1 | -5.0 | 9.7 | 18.4 | 159.6* | -7.5 | -10.8
c1ccc(-c2nc3ccccn3c2NC2CCCC2)nc1 | -8.8 | -3.3 | -13.3 | -3.1 | -3.0 | -3.0
SMILES | CaV13 FRET inh | PfHsp90 yeast 2 | T cruzi inh | HSF-1 act | Glyco luc inh | PvdQ acylase
CN1NC(=O)c2ccccc2NC1=S | -3.0 | . | . | . | . | .
OC(CNCCNc1ncccc1C(F)(F)F)Cn1ccc2ccccc21 (stereo not given) | -7.9 | -7.3 | 23.5 | -0.7 | -2.7 | -14.0
O=S1(=O)N[C@H](Cc2ccccc2)COc2cccc(N3CCCCC3)c21 | -7.0 | . | . | . | . | .
CCOCCCNC(=O)c1cc2c(=O)n(CC)c3ccccc3c2s1 | -4.5 | -5.9 | 6.4 | 4.7 | 40.5* | 7.4
CC(C)N(CCNC(=O)c1nn(Cc2ccccc2)c(=O)c2ccccc12)C(C)C | . | 0.0 | 54.6* | -4.6 | -1.7 | 7.4
CN(C)c1cccc(C(=O)Nc2cccc(F)c2)c1 | -2.8 | -0.9 | 14.1 | -16.2 | 1.4 | 1.0
COc1cc(Cl)c(C)cc1NC(=O)CSc1ccccc1 | -6.4 | -0.5 | 4.8 | 20.1 | 0.2 | 8.3
CC(C)Cc1ccc(CN2CCCC(NC(=O)c3cnc4ccccn4c3=O)C2)cc1 (stereo not given) | . | 1.8 | 55.0* | -9.0 | -2.3 | -9.8
CC(C)NC(=O)OC[C@@H]1CSCCS(=O)(=O)N1 | -4.8 | . | . | . | . | .
CC1=NN(C(N)=S)C(=O)C1N=Nc1ccc(F)cc1 (stereo not given) | -2.2 | 14.2 | -21.6 | 53.0* | -3.4 | -8.8
S=C(c1cn(Cc2ccc(Br)cc2)c2ccccc12)N1CCOCC1 | -5.4 | 5.3 | 1.4 | 53.7* | -3.0 | 16.4
Cc1ccc(SC[C@H](C)CN2CCC(NC(=O)OCc3ccccc3)CCC2=O)cc1 (stereo not given in full) | -6.6 | . | . | . | . | .
O=S(=O)(c1ccc(C(F)(F)F)cc1)N1CCCc2nc(-c3ccccc3)ccc21 | -3.4 | . | . | . | . | .
Fc1ccc(SCCc2ccncc2)cc1 | -7.9 | -36.9 | 67.6*! | -2.9 | -1.4 | 3.9
O=[N+]([O-])c1cc(Cl)ccc1NCCNS(=O)(=O)c1ccccc1 | -5.6 | -35.3 | 16.8 | 55.1* | -0.5 | 6.3
COC(=O)C1C(=O)C2=C(CC1C)NC(C)=C(C(=O)OCCOc1ccccc1)C2c1ccc(C)o1 (stereo not given) | -4.1 | . | 8.9 | 3.7 | -3.6 | -5.9
CCn1c(SCC(=O)NCc2ccco2)nc2ccccc2c1=O | -4.5 | 9.1 | -4.3 | 14.9 | 0.6 | -8.2
CC(=O)Nc1ccc(C(=O)NNC(=O)c2cc([N+](=O)[O-])cc([N+](=O)[O-])c2)cc1 | -0.4 | 8.7 | 3.0 | 9.7 | 0.3 | -1.5
COC(=O)C1=C(C)N(Cc2ccccc2C(F)(F)F)C(=NCc2cc(OC)c(OC)c(OC)c2)NC1c1ccccc1 (stereo not given) | -7.0 | . | . | . | . | .
CN1CCN(Cc2cccc(Oc3ccc(Cl)cc3)c2)CC1 | -7.8 | -7.6 | 74.6* | . | -2.4 | -7.1

Screens deposited in PubChem BioAssay by Broad Institute.
